Source: ChEMBL document CHEMBL1141250, “Isolation, structure, and coccidiostat activity of coccidiostatin A” (J Nat Prod, 2007)
The source made the active and inactive calls. The calls are words filed in the database; no cut-off is given here.

What was measured:
Besnoitia jellisoni = experiment: Antiprotozoal activity against Besnoitia jellisoni trophozoites in HFF cells assessed as intactness of cell monolayer after 4 days by Ex-Bes assay; type: functional; conditions: 96 h, read-out: ED50 (the source's name)
Method in brief: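 Whole-cell in vitro Ex-Bes (extended Besnoitia) assay: B. jellisoni trachyzoites treated with test compounds. ED50 is the concentration giving 50% reduction of trachyzoites relative to an untreated control, read visually. Value is the average of two experiments run in duplicate.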

HFF [1] = experiment: Cytotoxicity against human HFF cells at 1 ug/ml by Ex-Bes assay; type: cell-based
HFF [2] = experiment: Cytotoxicity against human HFF cells at =< 0.125 ug/ml by Ex-Bes assay; type: cell-based
Eimeria tenella [3] = experiment: Anticococcidal activity against Eimeria tenella infected chick at 416 ppm, po; type: functional, organism-based
Method in brief: (§1)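 In vivo test in the minibird assay for coccidiosis (MAC) using Eimeria-infected chickens. Compounds were tested as purified material. Activity in this assay guided fractionation of the fungal extract.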

Eimeria acervulina [4] = experiment: Anticococcidal activity against Eimeria acervulina infected chick at 416 ppm, po; type: functional, organism-based; method in brief: as §1
Eimeria mitis [5] = experiment: Anticococcidal activity against Eimeria mitis infected chick at 416 ppm, po; type: functional, organism-based; method in brief: as §1
Eimeria maxima [6] = experiment: Anticococcidal activity against Eimeria maxima infected chick at 416 ppm, po; type: functional, organism-based; method in brief: as §1
Eimeria praecox [7] = experiment: Anticococcidal activity against Eimeria praecox infected chick at 416 ppm, po; type: functional; method in brief: as §1
Eimeria tenella [8] = experiment: Anticococcidal activity against Eimeria tenella infected chick at 28 mg/kg, ip; type: functional, organism-based; parameters: dose 28 mg/kg; method in brief: as §1
Eimeria acervulina [9] = experiment: Anticococcidal activity against Eimeria acervulina infected chick at 28 mg/kg, ip; type: functional, organism-based; parameters: dose 28 mg/kg; method in brief: as §1
Eimeria mitis [10] = experiment: Anticococcidal activity against Eimeria mitis infected chick at 28 mg/kg, ip; type: functional, organism-based; parameters: dose 28 mg/kg; method in brief: as §1
Eimeria maxima [11] = experiment: Anticococcidal activity against Eimeria maxima infected chick at 28 mg/kg, ip; type: functional, organism-based; parameters: dose 28 mg/kg; method in brief: as §1
Eimeria praecox [12] = experiment: Anticococcidal activity against Eimeria praecox infected chick at 28 mg/kg, ip; type: functional, organism-based; parameters: dose 28 mg/kg; method in brief: as §1
Eimeria tenella [13] = experiment: Anticococcidal activity against Eimeria tenella infected chick assessed as reduction of oocyst at 150 ppm after 48 hrs relative to control; type: functional; parameters: scale not given: the % may be the effect or the level left; method in brief: as §1
Eimeria acervulina [14] = experiment: Anticococcidal activity against Eimeria acervulina infected chick assessed as reduction of oocyst at 150 ppm after 48 hrs relative to control; type: functional; parameters: scale not given: the % may be the effect or the level left; method in brief: as §1
Eimeria acervulina [15] = experiment: Anticococcidal activity against Eimeria acervulina infected chick assessed as reduction of oocyst at 75 ppm after 48 hrs relative to control; type: functional; parameters: scale not given: the % may be the effect or the level left; method in brief: as §1
Eimeria mitis [16] = experiment: Anticococcidal activity against Eimeria mitis infected chick assessed as reduction of oocyst at 150 ppm after 48 hrs relative to control; type: functional; parameters: scale not given: the % may be the effect or the level left; method in brief: as §1
Eimeria maxima [17] = experiment: Anticococcidal activity against Eimeria maxima infected chick assessed as reduction of oocyst at 75 ppm after 48 hrs relative to control; type: functional, organism-based; method in brief: as §1
Eimeria praecox [18] = experiment: Anticococcidal activity against Eimeria praecox infected chick assessed as reduction of oocyst at 75 ppm after 48 hrs relative to control; type: functional; method in brief: as §1
HFF [19] = experiment: Cytotoxicity against human HFF cells at 500 ppm by Ex-Bes assay; type: cell-based
Eimeria maxima [20] = experiment: Anticococcidal activity against Eimeria maxima infected chick assessed as reduction of oocyst at 150 ppm after 48 hrs relative to control; type: functional, organism-based; method in brief: as §1
Eimeria praecox [21] = experiment: Anticococcidal activity against Eimeria praecox infected chick assessed as reduction of oocyst at 150 ppm after 48 hrs relative to control; type: functional; method in brief: as §1
Eimeria tenella [22] = experiment: Anticococcidal activity against Eimeria tenella infected chick at 75 to 150 ppm; type: functional, organism-based; method in brief: as §1
Eimeria acervulina [23] = experiment: Anticococcidal activity against Eimeria acervulina infected chick at 75 to 150 ppm; type: functional, organism-based; method in brief: as §1
Eimeria mitis [24] = experiment: Anticococcidal activity against Eimeria mitis infected chick at 75 to 150 ppm; type: functional, organism-based; method in brief: as §1
Eimeria maxima [25] = experiment: Anticococcidal activity against Eimeria maxima infected chick at 75 to 150 ppm; type: functional, organism-based; method in brief: as §1
Eimeria praecox [26] = experiment: Anticococcidal activity against Eimeria praecox infected chick at 75 to 150 ppm; type: functional; method in brief: as §1

Q: How did the EC50 (Besnoitia jellisoni) turn out when CCC(=O)CCCCC[C@@H]1NC(=O)[C@H]2CCCCN2C(=O)[C@H]([C@@H](C)CC)NC(=O)[C@H](Cc2cn(OC)c3ccccc23)NC1=O [APICIDIN] was run?
A: Its EC50 is less than 0.28 µM.

Q: What about the Activity (HFF [1]) of the same molecule?
A: The Activity was “Toxic”.

Q: What about the Activity (HFF [2]) of the same molecule?
A: The Activity was “Non-toxic”.

Q: With CC(=C/C(C)=C\[C@]1(C)O[C@@H](C)[C@]2(C)O[C@@H]21)/C=C(C)\C=C(C)/C=C(\C)[C@@H]1OC(=O)C(C)(C)C(=O)[C@H]1C [EMECORRGATIN A] as the molecule, how does the EC50 (Besnoitia jellisoni) read?
A: The EC50 was 1.39 µM.

Q: And the Activity (Eimeria tenella [3])?
A: The Activity was “inactive”.

Q: And the Activity (Eimeria acervulina [4])?
A: The Activity was “inactive”.

Q: And the Activity (Eimeria mitis [5])?
A: Its Activity is “inactive”.

Q: And the Activity (Eimeria maxima [6])?
A: Its Activity is “inactive”.

Q: And the Activity (Eimeria praecox [7])?
A: Its Activity is “inactive”.

Q: And the Activity (Eimeria tenella [8])?
A: The Activity was “inactive”.

Q: What about the Activity (Eimeria acervulina [9]) of the same molecule?
A: The Activity was “inactive”.

Q: What about the Activity (Eimeria mitis [10]) of the same molecule?
A: Its Activity is “inactive”.

Q: And the Activity (Eimeria maxima [11])?
A: The Activity was “inactive”.

Q: And the Activity (Eimeria praecox [12])?
A: Its Activity is “inactive”.

Q: What does the source list for CC1=C[C@@]2(C)O[C@@H](C)[C@@](C)(O)[C@H]2[C@@H]1/C=C/C=C/C=C/C=C/C1(C)C2OC(=O)C1(C)C(=O)C2C (stereo partly drawn) [COCCIDIOSTATIN A]?
A: Activity (Eimeria tenella [13]): 59%; Activity (Eimeria acervulina [14]): 74%; Activity (Eimeria acervulina [15]): 64%; Activity (Eimeria mitis [16]): 44%; Activity (Eimeria maxima [17]): inactive; Activity (Eimeria praecox [18]): inactive; Activity (HFF [19]): Non-toxic; Activity (Eimeria maxima [20]): inactive; Activity (Eimeria praecox [21]): inactive; Activity (Eimeria tenella [22]): Active; Activity (Eimeria acervulina [23]): Active; Activity (Eimeria mitis [24]): Active; Activity (Eimeria maxima [25]): Active; Activity (Eimeria praecox [26]): Active
